The values that follow come from ChEMBL document CHEMBL1123309, “Esters and lactones of phenolic amino carboxylic acids: prodrugs for iron chelation” (J Med Chem, 1986).

Where only a bound is given, the exact number is not on record here.

Data set [1] concerns Mus musculus. As to the kind of experiment: BDF1 male mice were administered with 129 mg/kg intraperitoneally and percent change in iron levels was determined in Feces. Type of data set: functional. Particulars: route intraperitoneal. The procedure, abridged:
(§1)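 Male BDF1 mice made iron-overloaded by transfusion of washed, heat-treated (50 °C, 30 min) canine red cells. Dosing began 2 days after the last transfusion, once daily for 7 days, in distilled water or 2% Polysorbate 80 suspension. Daily group urine was collected. Pooled feces were digested in 1 N HCl (90 °C, 30 min). Liver and spleen were homogenized in saline. Iron was measured by atomic absorption and expressed as % change vs transfused controls.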

The test system of data set [2] is Mus musculus. Briefly: BDF1 male mice were administered with 129 mg/kg intraperitoneally and percent change in iron levels was determined in Liver. Particulars: route intraperitoneal. In kind it is functional. The procedure, abridged: as §1
Data set [3] has as its system Mus musculus. Briefly: BDF1 male mice were administered with 129 mg/kg intraperitoneally and percent change in iron levels was determined in Urine. Type of data set: functional. Conditions: route intraperitoneal. A digest of the protocol:
as §1

Data set [4] concerns Mus musculus. As to the kind of experiment: BDF1 male mice were administered with 129 mg/kg intraperitoneally and number of survivors was determined out 10 tested. Type of data set: functional. Conditions: route intraperitoneal. A digest of the protocol: (§2)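 Male BDF1 mice were iron-loaded by transfusion of canine red cells. The cells were heparinised, washed twice in isotonic saline and heated at 50 °C for 30 min. Dosing started two days after the last transfusion, once daily for 7 consecutive days. Compounds were given in distilled water or as a fine aqueous suspension with Polysorbate 80 (2% final). Toxic signs were recorded daily and survivors counted per group.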

In data set [5] the test system is Mus musculus. Briefly: BDF1 male mice were administered with 129 mg/kg intraperitoneally and percent change in iron levels was determined in Spleen. Type of data set: functional. Conditions: route intraperitoneal. The procedure, abridged: as §1
In data set [6] the test system is Mus musculus. As to the kind of experiment: BDF1 male mice were administered with 300 mg/kg intraperitoneally and percent change in iron levels was determined in Feces. Type of data set: functional. Conditions: route intraperitoneal. The procedure, abridged:
(§3)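 Male BDF1 mice were hypertransfused with washed, heat-treated (50 °C, 30 min) canine red cells. Starting 2 days after the last transfusion, they received one ip injection daily for 7 days, in distilled water or an aqueous suspension with Polysorbate 80 (2% final). Group urine was collected every 24 h. Feces were digested in 1 N HCl (90 °C, 30 min, triplicate). Liver and spleen were homogenized. Iron was measured by atomic absorption and reported as % change vs transfused controls.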

Data set [7] concerns Mus musculus. Briefly: BDF1 male mice were administered with 300 mg/kg intraperitoneally and percent change in iron levels was determined in Spleen. In kind it is functional. Particulars: route intraperitoneal. A digest of the protocol: as §3
Data set [8] relates to Mus musculus. Briefly: BDF1 male mice were administered with 300 mg/kg intraperitoneally and percent change in iron levels was determined in Urine. In kind it is functional. Conditions: route intraperitoneal. The procedure, abridged:
as §3

In data set [9] the test system is Mus musculus. As to the kind of experiment: BDF1 male mice were administered with 300 mg/kg intraperitoneally and percent change in iron levels was determined in liver. Conditions: route intraperitoneal. In kind it is functional. A digest of the protocol:
as §3

Data set [10] deals with Mus musculus. As to the kind of experiment: BDF1 male mice were administered with 300 mg/kg intraperitoneally and number of survivors was determined out of 10 tested. Type of data set: functional. Conditions: route intraperitoneal. A digest of the protocol: as §2
Data set [11] in a line: Compound was evaluated for lethal dose after intraperitoneal administration using iron overload rat model. Type of data set: toxicity, organism-based. Particulars: in vivo, ip.
Data set [12] concerns Rattus norvegicus. As to the kind of experiment: Percent change in iron levels was determined in feces using iron overload rat model where the route of administration is Intraperitoneal. In kind it is ADME, organism-based. Particulars: in vivo, ip.
Data set [13] relates to Rattus norvegicus. Briefly: Percent change in iron levels was determined in urine using iron overload rat model where the route of administration is Intraperitoneal. In kind it is ADME, organism-based. Conditions: in vivo, ip.
Data set [14] deals with Rattus norvegicus. Briefly: Percent change in iron levels was determined in urine using iron overload rat model where the route of administration is Peroral. Type of data set: ADME, organism-based. Conditions: in vivo, po.
In data set [15] the test system is Rattus norvegicus. As to the kind of experiment: Percent change in iron levels was determined in feces using iron overload rat model where the route of administration is Peroral. In kind it is ADME, organism-based. Particulars: in vivo, po.
The test system of data set [16] is Mus musculus. As to the kind of experiment: BDF1 male mice were administered with 200 mg/kg intraperitoneally and percent change in iron levels was determined in Feces. In kind it is functional. Conditions: route intraperitoneal. The procedure, abridged:
as §1

For data set [17], the system named is Mus musculus. As to the kind of experiment: BDF1 male mice were administered with 200 mg/kg intraperitoneally and percent change in iron levels was determined in Spleen. In kind it is functional. Particulars: route intraperitoneal. A digest of the protocol: as §1
The subject of data set [18] is Mus musculus. Briefly: BDF1 male mice were administered with 200 mg/kg intraperitoneally and percent change in iron levels was determined in Urine. In kind it is functional. Conditions: route intraperitoneal. The procedure, abridged: as §1
In data set [19] the test system is Mus musculus. As to the kind of experiment: BDF1 male mice were administered with 200 mg/kg intraperitoneally and percent change in iron levels was determined in liver. Conditions: route intraperitoneal. Type of data set: functional. The procedure, abridged:
as §1

Data set [20] relates to Mus musculus. Briefly: BDF1 male mice were administered with 100 mg/kg intraperitoneally and percent change in iron levels was determined in Feces. Type of data set: functional. Particulars: route intraperitoneal. The procedure, abridged:
as §1

The test system of data set [21] is Mus musculus. As to the kind of experiment: BDF1 male mice were administered with 100 mg/kg intraperitoneally and percent change in iron levels was determined in Liver. Particulars: route intraperitoneal. In kind it is functional. A digest of the protocol:
as §1

For data set [22], the system named is Mus musculus. As to the kind of experiment: BDF1 male mice were administered with 100 mg/kg intraperitoneally and percent change in iron levels was determined in Spleen. Particulars: route intraperitoneal. Type of data set: functional. A digest of the protocol:
as §1

Data set [23] deals with Mus musculus. As to the kind of experiment: BDF1 male mice were administered with 100 mg/kg intraperitoneally and percent change in iron levels was determined in Urine. Conditions: route intraperitoneal. Type of data set: functional. A digest of the protocol:
as §1

Data set [24] has as its system Mus musculus. Briefly: BDF1 male mice were administered with 100 mg/kg intraperitoneally and number of survivors was determined out of 10 tested. Type of data set: functional. Particulars: route intraperitoneal. A digest of the protocol: as §2
Data set [25] deals with Mus musculus. Briefly: BDF1 male mice were administered with 200 mg/kg intraperitoneally and number of survivors was determined out of 10 tested. Type of data set: functional. Conditions: route intraperitoneal. The procedure, abridged:
as §2

Take `O=C([O-])CN(CCN(CC(=O)[O-])c1ccccc1O)c1ccccc1O.[Li+].[Li+]`: the Iron change is reported as -38% in the data set with Mus musculus [1], -49% in the data set with Mus musculus [2], 28% with Mus musculus [3] and -7% with Mus musculus [5]. In the data set on Mus musculus [4], the No. of survivors was determined as 9.
For orientation: LD50 means the dose at which mortality reaches 50%. For the molecule `O=C(O)CN(Cc1ccccc1O)CC(O)CN(CC(=O)O)Cc1ccccc1O`, the Iron change in the data set with Mus musculus [6] is given as -32%; with Mus musculus [7], 6%; in the data set on Mus musculus [8] it was 127%; in the data set with Mus musculus [9], -50%; with Rattus norvegicus [12], 255%; in the data set on Rattus norvegicus [13] it was 118%. Further, the Iron change with Rattus norvegicus [14] was 30%; in the data set on Rattus norvegicus [15] it was 20%. This molecule came in with a No. of survivors in the data set on Mus musculus [10] of 10. In data set [11], this molecule gave an LD50 of at least 800 mg/kg.
For `O=C([O-])CN(CCN(CC(=O)[O-])c1ccccc1O)c1ccccc1O.[Na+].[Na+]`, the Iron change in the data set on Mus musculus [16] is reported as -15%; with Mus musculus [17] it was 22%; in the data set with Mus musculus [18] it was 143%; with Mus musculus [19], -22%; in the data set on Mus musculus [20], 3%; with Mus musculus [21], -22%. Further, the Iron change in the data set on Mus musculus [22] is 7%; in the data set with Mus musculus [23], 106%. Besides, the No. of survivors in the data set on Mus musculus [24] amounted to 10; in the data set on Mus musculus [25], 5.
